Active and inactive are the calls of the source. No cut-off for these calls is given here.
How the values were obtained:
[1] = target: Glutathione S-transferase P (Homo sapiens) (UniProt P09211); assay: Inhibition of recombinant human N-terminal His-tagged GSTP1 (1 to 210 residues) expressed in Escherichia coli at 100 uM using reduced GSH as substrate measured after 0.5 hrs by CDNB assay
Summary of the method: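 GSTP catalytic activity followed via GSH–CDNB conjugation, read as absorbance at 340 nm specific to the conjugate. Compounds tested up to 100 μM.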

[2] = target: Glutathione S-transferase P (Homo sapiens) (UniProt P09211); assay: Induction of GSTP1 degradation in human HeLa cells at 40 to 80 uM measured after 3 hrs by Western blot analysis; format: cell-based; settings: dose 40-80 µM
Summary of the method: (§1)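 GSTP protein in whole-cell lysates, detected by Western blot with specific antibodies after 3 h compound exposure. HeLa (high GSTP expression) treated at 40 or 80 μM or over a dose range; A549 and HT1080 cells (high or medium GSTP) also tested. Blots representative of three independent experiments.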

[3] = target: Glutathione S-transferase P (Homo sapiens) (UniProt P09211); assay: Induction of GSTP1 degradation in human HeLa cells at 40 uM measured after 3 hrs by Western blot analysis relative to control; format: cell-based; summary of the method: as §1
[4] = target: Glutathione S-transferase P (Homo sapiens) (UniProt P09211); assay: Induction of GSTP1 degradation in human HeLa cells measured after 3 hrs by Western blot analysis; format: cell-based; summary of the method: as §1
[5] = target: Glutathione S-transferase P (Homo sapiens) (UniProt P09211); assay: Induction of GSTP1 degradation in human HeLa cells measured after 3 hrs in presence of protein synthesis inhibitor cycloheximide by Western blot analysis; format: cell-based
Summary of the method: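 HeLa cells pretreated with cycloheximide, then exposed to compound over a dose range for 3 h. GSTP in total lysates read by Western blot with specific antibodies. Blots representative of three independent experiments.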

[6] = target: Glutathione S-transferase P (Homo sapiens) (UniProt P09211); assay: Induction of GSTP1 degradation in human A549 cells at 5 to 80 uM measured after 3 hrs by Western blot analysis; format: cell-based; settings: dose 5-80 µM; summary of the method: as §1
[7] = target: Glutathione S-transferase P (Homo sapiens) (UniProt P09211); assay: Induction of GSTP1 degradation in human HT-1080 cells at 5 to 80 uM measured after 3 hrs by Western blot analysis; format: cell-based; settings: dose 5-80 µM; summary of the method: as §1
[8] = target: Glutathione S-transferase P (Homo sapiens) (UniProt P09211); assay: Induction of GSTP1 degradation in human HeLa cells at 80 uM measured after 3 hrs in presence of 20S proteasome inhibitor bortezomib by Western blot analysis; format: cell-based
Summary of the method: (§2)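 HeLa cells cotreated with test compound plus bortezomib (20S proteasome inhibitor), PYR-41 (E1 ubiquitin-activating enzyme inhibitor) or bafilomycin A1 (V-ATPase inhibitor, blocks autophagosome–lysosome fusion). GSTP in total cell lysates then detected by Western blot with specific antibodies. Representative of three independent experiments.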

[9] = target: Glutathione S-transferase P (Homo sapiens) (UniProt P09211); assay: Induction of GSTP1 degradation in human HeLa cells at 80 uM measured after 3 hrs in presence of ubiquitin activating enzyme E1 inhibitor PYR-41 by Western blot analysis; format: cell-based; summary of the method: as §2
[10] = target: Glutathione S-transferase P (Homo sapiens) (UniProt P09211); assay: Induction of GSTP1 degradation in human HeLa cells at 80 uM measured after 3 hrs in presence of vacuolar type H (+)-ATPase inhibitor bafilomycin A1 by Western blot analysis; format: cell-based; summary of the method: as §2
[11] = target: Glutathione S-transferase P (Homo sapiens) (UniProt P09211); assay: Induction of GSTP1 degradation in human HeLa cells assessed as increase in JNK phosphorylation at 5 to 80 uM measured after 3 hrs by Western blot analysis; format: cell-based; settings: dose 5-80 µM
Summary of the method: (§3)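 HeLa cells exposed to compound for 3 h. Total cell lysates probed by Western blot with specific antibodies for phospho-JNK, phospho-c-Jun and total JNK. Total JNK bands quantified by densitometry. Representative of three independent experiments.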

[12] = target: Glutathione S-transferase P (Homo sapiens) (UniProt P09211); assay: Induction of GSTP1 degradation in human HeLa cells assessed as increase in c-Jun phosphorylation at 5 to 80 uM measured after 3 hrs by Western blot analysis; format: cell-based; settings: dose 5-80 µM; summary of the method: as §3
[13] = target: Glutathione S-transferase P (Homo sapiens) (UniProt P09211); assay: Induction of GSTP1 degradation in human HeLa cells assessed as reduction in total JNK expression at 20 to 80 uM measured after 3 hrs by Western blot analysis; format: cell-based; settings: dose 20-80 µM; summary of the method: as §3
[14] = test system: HeLa; assay: Induction of reactive oxygen species generation in human HeLa cells measured after 3 hrs by DCFH-DA staining based fluorescence laser confocal microscopic analysis; format: functional, cell-based; settings: dose 5-80 µM
Summary of the method: (§4)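 HeLa cells loaded with DCFH-DA fluorescent ROS probe after treatment at the indicated concentrations. Fluorescence read at Ex/Em 488/525 by laser confocal microscopy. Rosup 50 μg/mL served as positive control.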

[15] = test system: HeLa; assay: Induction of apoptosis in human HeLa cells measured after 3 hrs by Annexin V-FITC/propidium iodide staining based flow cytometry; format: functional, cell-based
[16] = test system: HeLa; assay: Induction of apoptosis in human HeLa cells assessed as viable cells at 10 uM measured after 3 hrs by Annexin V-FITC/propidium iodide staining based flow cytometry (reference value: 91.43%); format: functional; settings: read-out: Activity
[17] = test system: HeLa; assay: Induction of apoptosis in human HeLa cells assessed as early apoptotic cells at 10 uM measured after 3 hrs by Annexin V-FITC/propidium iodide staining based flow cytometry (reference value: 4.37%); format: functional
[18] = test system: HeLa; assay: Induction of apoptosis in human HeLa cells assessed as late apoptotic cells at 10 uM measured after 3 hrs by Annexin V-FITC/propidium iodide staining based flow cytometry (reference value: 3.59%); format: functional
[19] = test system: HeLa; assay: Induction of apoptosis in human HeLa cells assessed as necrotic cells at 10 uM measured after 3 hrs by Annexin V-FITC/propidium iodide staining based flow cytometry (reference value: 0.61%); format: functional
[20] = test system: HeLa; assay: Induction of apoptosis in human HeLa cells assessed as viable cells at 20 uM measured after 3 hrs by Annexin V-FITC/propidium iodide staining based flow cytometry (reference value: 91.43%); format: functional; settings: read-out: Activity
[21] = test system: HeLa; assay: Induction of apoptosis in human HeLa cells assessed as early apoptotic cells at 20 uM measured after 3 hrs by Annexin V-FITC/propidium iodide staining based flow cytometry (reference value: 4.37%); format: functional
[22] = test system: HeLa; assay: Induction of apoptosis in human HeLa cells assessed as late apoptotic cells at 20 uM measured after 3 hrs by Annexin V-FITC/propidium iodide staining based flow cytometry (reference value: 3.59%); format: functional
[23] = test system: HeLa; assay: Induction of apoptosis in human HeLa cells assessed as necrotic cells at 20 uM measured after 3 hrs by Annexin V-FITC/propidium iodide staining based flow cytometry (reference value: 0.61%); format: functional
[24] = test system: HeLa; assay: Induction of apoptosis in human HeLa cells assessed as viable cells at 40 uM measured after 3 hrs by Annexin V-FITC/propidium iodide staining based flow cytometry (reference value: 91.43%); format: functional; settings: read-out: Activity
[25] = test system: HeLa; assay: Induction of apoptosis in human HeLa cells assessed as early apoptotic cells at 40 uM measured after 3 hrs by Annexin V-FITC/propidium iodide staining based flow cytometry (reference value: 4.37%); format: functional
[26] = test system: HeLa; assay: Induction of apoptosis in human HeLa cells assessed as late apoptotic cells at 40 uM measured after 3 hrs by Annexin V-FITC/propidium iodide staining based flow cytometry (reference value: 3.59%); format: functional
[27] = test system: HeLa; assay: Induction of apoptosis in human HeLa cells assessed as necrotic cells at 40 uM measured after 3 hrs by Annexin V-FITC/propidium iodide staining based flow cytometry (reference value: 0.61%); format: functional
[28] = test system: HeLa; assay: Induction of apoptosis in human HeLa cells assessed as viable cells at 80 uM measured after 3 hrs by Annexin V-FITC/propidium iodide staining based flow cytometry (reference value: 91.43%); format: functional; settings: read-out: Activity
[29] = test system: HeLa; assay: Induction of apoptosis in human HeLa cells assessed as early apoptotic cells at 80 uM measured after 3 hrs by Annexin V-FITC/propidium iodide staining based flow cytometry (reference value: 4.37%); format: functional
[30] = test system: HeLa; assay: Induction of apoptosis in human HeLa cells assessed as late apoptotic cells at 80 uM measured after 3 hrs by Annexin V-FITC/propidium iodide staining based flow cytometry (reference value: 3.59%); format: functional
[31] = test system: HeLa; assay: Induction of apoptosis in human HeLa cells assessed as necrotic cells at 80 uM measured after 3 hrs by Annexin V-FITC/propidium iodide staining based flow cytometry (reference value: 0.61%); format: functional
[32] = target: Glutathione S-transferase P (Homo sapiens) (UniProt P09211); assay: Induction of GSTP1 degradation in human HeLa cells at 5 to 80 uM measured after 3 hrs by Western blot analysis; format: cell-based; settings: dose 5-80 µM; summary of the method: as §1
[33] = target: Glutathione S-transferase P (Homo sapiens) (UniProt P09211); assay: Induction of GSTP1 degradation in human A549 cells at 40 to 80 uM measured after 3 hrs by Western blot analysis; format: cell-based; settings: dose 40-80 µM; summary of the method: as §1
[34] = target: Glutathione S-transferase P (Homo sapiens) (UniProt P09211); assay: Induction of GSTP1 degradation in human HT-1080 cells at 40 to 80 uM measured after 3 hrs by Western blot analysis; format: cell-based; settings: dose 40-80 µM; summary of the method: as §1
[35] = test system: HeLa; assay: Induction of reactive oxygen species generation in human HeLa cells at 80 uM measured after 3 hrs by DCFH-DA staining based fluorescence laser confocal microscopic analysis; format: functional, cell-based; summary of the method: as §4
[36] = target: Glutathione S-transferase P (Homo sapiens) (UniProt P09211); assay: Induction of GSTP1 degradation in human HeLa cells at 80 uM measured after 3 hrs by Western blot analysis; format: cell-based; summary of the method: as §1

Glutathione S-transferase P (Homo sapiens), sequence (P09211 2-210 limits assumed): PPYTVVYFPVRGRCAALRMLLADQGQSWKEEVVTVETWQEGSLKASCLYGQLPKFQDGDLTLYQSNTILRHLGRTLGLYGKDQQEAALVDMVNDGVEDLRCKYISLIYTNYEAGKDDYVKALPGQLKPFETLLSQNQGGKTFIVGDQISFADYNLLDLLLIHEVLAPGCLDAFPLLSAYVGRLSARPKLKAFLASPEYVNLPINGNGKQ

Compound: C=C(CC)C(=O)c1ccc(OCC(=O)NCCCCNC(=O)CC23CC4CC(CC(C4)C2)C3)c(Cl)c1Cl
- inhibition [1]: Active
- Activity [2]: Active
- Activity [3]: 80%
- Activity [4]: Dose-dependent effect
- Activity [5]: Dose-dependent effect
- Activity [6]: Active
- Activity [7]: Active
- Activity [8]: inactive
- Activity [9]: inactive
- Activity [10]: inactive
- Activity [11]: Active
- Activity [12]: Active
- Activity [13]: Active
- Activity [14]: Dose-dependent effect
- Activity [15]: Dose-dependent effect
- viability at 10 µM [16]: 92.5%
- Activity [17]: 3.28%
- Activity [18]: 3.7%
- Activity [19]: 0.49%
- viability at 20 µM [20]: 57%
- Activity [21]: 15.48%
- Activity [22]: 26.61%
- Activity [23]: 0.93%
- viability at 40 µM [24]: 45%
- Activity [25]: 19.7%
- Activity [26]: 34.59%
- Activity [27]: 0.75%
- viability at 80 µM [28]: 20.5%
- Activity [29]: 18.03%
- Activity [30]: 61.27%
- Activity [31]: 0.23%

Compound: C=C(CC)C(=O)c1ccc(OCC(=O)NCCNC(=O)OC(C)(C)C)c(Cl)c1Cl
- Activity [32]: inactive
- Activity [33]: inactive
- Activity [34]: inactive

Compound: C=C(CC)C(=O)c1ccc(OCC(=O)OCCOCCOCCOCCOC23CC4CC(CC(C4)C2)C3)c(Cl)c1Cl
- inhibition [1]: Active
- Activity [2]: inactive

Compound: C=C(CC)C(=O)c1ccc(OCC(=O)OCCOCCOC23CC4CC(CC(C4)C2)C3)c(Cl)c1Cl
- inhibition [1]: Active
- Activity [2]: inactive

Compound: C=C(CC)C(=O)c1ccc(OCC(=O)OCCOCCOCCOC23CC4CC(CC(C4)C2)C3)c(Cl)c1Cl
- inhibition [1]: Active
- Activity [2]: inactive

Compound: C=C(CC)C(=O)c1ccc(OCC(=O)O)c(Cl)c1Cl [ETHACRYNIC ACID]
- Activity [35]: inactive
- viability at 80 µM [28]: 84.3%
- Activity [29]: 3.67%
- Activity [30]: 10.3%
- Activity [31]: 1.72%

Compound: C=C(CC)C(=O)c1ccc(OCC(=O)OCCOC23CC4CC(CC(C4)C2)C3)c(Cl)c1Cl
- inhibition [1]: Active
- Activity [2]: inactive

Compound: C=C(CC)C(=O)c1ccc(OCC(=O)NCCCCCCNC(=O)CC23CC4CC(CC(C4)C2)C3)c(Cl)c1Cl
- inhibition [1]: Active
- Activity [2]: Active

Compound: C=C(CC)C(=O)c1ccc(OCC(=O)NCCNC(=O)CC23CC4CC(CC(C4)C2)C3)c(Cl)c1Cl
- inhibition [1]: Active
- Activity [2]: Active

Compound: C=C(CC)C(=O)c1ccc(OCC(=O)NCCCCCCNC(=O)OC(C)(C)C)c(Cl)c1Cl
- Activity [36]: Active

Compound: C=C(CC)C(=O)c1ccc(OCC(=O)NC23CC4CC(CC(C4)C2)C3)c(Cl)c1Cl
- inhibition [1]: Active
- Activity [2]: Active
